According to ChEMBL document CHEMBL4152223 (Eur J Med Chem, 2018):

Legend:
[1] = test system: Mycobacterium tuberculosis; assay: Antimycobacterial activity against INH/RIF/rifabutine/STM/EMB resistant Mycobacterium tuberculosis 234/2005 after 21 days; assay type: functional; conditions: 234/2005, 504 h
How it was run: (§1)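 MIC against four MDR-TB strains and one XDR-TB strain, each inoculated at 10^-3 dilution, using the same broth method as for drug-susceptible M. tuberculosis. Concentrations tested were 1000 down to 1 µM in twofold-type steps (1000, 500, 250, 125, 62.5, 32, 16, 8, 4, 2, 1 µM). MIC is the lowest concentration with complete growth inhibition.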

[2] = test system: Mycobacterium tuberculosis; assay: Antimycobacterial activity against INH/RIF/rifabutine/STM/EMB/clofazimine resistant Mycobacterium tuberculosis Praha 1 after 14 days; assay type: functional; conditions: Praha 1, 336 h; how it was run: as §1
[3] = test system: Mycobacterium tuberculosis; assay: Antimycobacterial activity against INH/RIF/rifabutine/STM/EMB/OFX/gentamicin/amikacin resistant Mycobacterium tuberculosis Praha 131 after 21 days; assay type: functional; conditions: Praha 131, 504 h; how it was run: as §1
[4] = Selectivity index, ratio of IC50 for human HepG2 cells to MIC for INH/RIF/rifabutine/STM resistant Mycobacterium tuberculosis 9449/2006; assay type: toxicity; conditions: read-out: Selectivity Index
How it was run: (§2)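 SI is calculated as HepG2 IC50 divided by MIC. HepG2 cells (passage 2-4) were grown in EMEM with 10% FBS, L-glutamine and non-essential amino acids. Compounds in DMSO were tested in triplicate at eight concentrations, and viability was read by MTS tetrazolium reduction. 10% DMSO served as the 0% viability control.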

[5] = test system: Mycobacterium tuberculosis; assay: Antimycobacterial activity against INH/RIF/rifabutine/STM/EMB/OFX/clofazimine resistant Mycobacterium tuberculosis Praha 4 after 21 days; assay type: functional; conditions: Praha 4, 504 h; how it was run: as §1
[6] = test system: Mycobacterium tuberculosis; assay: Antimycobacterial activity against INH/RIF/rifabutine/STM resistant Mycobacterium tuberculosis 9449/2006 after 14 days; assay type: functional; conditions: 9449/2006, 336 h; how it was run: as §1
[7] = Selectivity index, ratio of IC50 for human HepG2 cells to MIC for INH/RIF/rifabutine/STM/EMB/clofazimine resistant Mycobacterium tuberculosis Praha 1; assay type: toxicity; conditions: read-out: Selectivity Index; how it was run: as §2
[8] = Selectivity index, ratio of IC50 for human HepG2 cells to MIC for INH/RIF/rifabutine/STM/EMB/OFX/gentamicin/amikacin resistant Mycobacterium tuberculosis Praha 131; assay type: toxicity; conditions: read-out: Selectivity Index; how it was run: as §2
[9] = test system: Mycobacterium tuberculosis; assay: Antimycobacterial activity against INH/RIF/rifabutine/STM/EMB/OFX/gentamicin/amikacin resistant Mycobacterium tuberculosis Praha 131 after 14 days; assay type: functional; conditions: Praha 131, 336 h; how it was run: as §1
[10] = Selectivity index, ratio of IC50 for human HepG2 cells to MIC for INH/RIF/rifabutine/STM/EMB resistant Mycobacterium tuberculosis 234/2005; assay type: toxicity; conditions: read-out: Selectivity Index; how it was run: as §2
[11] = test system: Mycobacterium tuberculosis; assay: Antimycobacterial activity against INH/RIF/rifabutine/STM resistant Mycobacterium tuberculosis 9449/2006 after 21 days; assay type: functional; conditions: 9449/2006, 504 h; how it was run: as §1
[12] = test system: Mycobacterium tuberculosis; assay: Antimycobacterial activity against INH/RIF/rifabutine/STM/EMB resistant Mycobacterium tuberculosis 234/2005 after 14 days; assay type: functional; conditions: 234/2005, 336 h; how it was run: as §1
[13] = test system: Mycobacterium tuberculosis; assay: Antimycobacterial activity against INH/RIF/rifabutine/STM/EMB/OFX/clofazimine resistant Mycobacterium tuberculosis Praha 4 after 14 days; assay type: functional; conditions: Praha 4, 336 h; how it was run: as §1
[14] = Selectivity index, ratio of IC50 for human HepG2 cells to MIC for INH/RIF/rifabutine/STM/EMB/OFX/clofazimine resistant Mycobacterium tuberculosis Praha 4; assay type: toxicity; conditions: read-out: Selectivity Index; how it was run: as §2
[15] = test system: Mycobacterium tuberculosis; assay: Antimycobacterial activity against INH/RIF/rifabutine/STM/EMB/clofazimine resistant Mycobacterium tuberculosis Praha 1 after 21 days; assay type: functional; conditions: Praha 1, 504 h; how it was run: as §1
[16] = Selectivity ratio of MIC for INH/RIF/rifabutine/STM resistant Mycobacterium tuberculosis 9449/2006 to MIC for Mycobacterium tuberculosis H37Rv; assay type: functional
[17] = Selectivity ratio of MIC for INH/RIF/rifabutine/STM/EMB/clofazimine resistant Mycobacterium tuberculosis Praha 1 to MIC for Mycobacterium tuberculosis H37Rv; assay type: functional
[18] = Selectivity ratio of MIC for INH/RIF/rifabutine/STM/EMB resistant Mycobacterium tuberculosis 234/2005 to MIC for Mycobacterium tuberculosis H37Rv; assay type: functional
[19] = Selectivity ratio of MIC for INH/RIF/rifabutine/STM/EMB/OFX/gentamicin/amikacin resistant Mycobacterium tuberculosis Praha 131 to MIC for Mycobacterium tuberculosis H37Rv; assay type: functional
[20] = Selectivity ratio of MIC for INH/RIF/rifabutine/STM/EMB/OFX/clofazimine resistant Mycobacterium tuberculosis Praha 4 to MIC for Mycobacterium tuberculosis H37Rv; assay type: functional

CCNC(=O)NNC(=O)c1ccncc1
125 µM: MIC [1] | MIC [2] | MIC [3] | MIC [5] | MIC [6] | MIC [9] | MIC [11] | MIC [12] | MIC [13] | MIC [15]
> 32: selectivity ratio [4] | selectivity ratio [7] | selectivity ratio [8] | selectivity ratio [10] | selectivity ratio [14]

CNC(=O)NNC(=O)c1ccncc1
< 125: Ratio [16] | Ratio [17] | Ratio [18] | Ratio [19] | Ratio [20]
32 µM: MIC [9]
> 80: selectivity ratio [4] | selectivity ratio [7] | selectivity ratio [8] | selectivity ratio [10] | selectivity ratio [14]
62.5 µM: MIC [1] | MIC [2] | MIC [3] | MIC [5] | MIC [6] | MIC [11] | MIC [12] | MIC [13] | MIC [15]

CCCCCCCCCCCCNc1nnc(-c2ccncc2)o1
> 6.25: selectivity ratio [4] | selectivity ratio [7] | selectivity ratio [10] | selectivity ratio [14]
> 12.5: selectivity ratio [8]
8 µM: MIC [1] | MIC [3] | MIC [5] | MIC [15]
4 µM: MIC [2] | MIC [6] | MIC [9] | MIC [11] | MIC [12] | MIC [13]

CCCNC(=O)NNC(=O)c1ccncc1
> 312: selectivity ratio [4] | selectivity ratio [7] | selectivity ratio [8] | selectivity ratio [10] | selectivity ratio [14]
16 µM: MIC [1] | MIC [2] | MIC [3] | MIC [5] | MIC [6] | MIC [9] | MIC [11] | MIC [12] | MIC [13] | MIC [15]
< 125: Ratio [16] | Ratio [17] | Ratio [18] | Ratio [19] | Ratio [20]
